Biological target: T1, Period circadian protein homolog 2 (Homo sapiens, UniProt O15055)
T1 sequence (O15055 whole entry): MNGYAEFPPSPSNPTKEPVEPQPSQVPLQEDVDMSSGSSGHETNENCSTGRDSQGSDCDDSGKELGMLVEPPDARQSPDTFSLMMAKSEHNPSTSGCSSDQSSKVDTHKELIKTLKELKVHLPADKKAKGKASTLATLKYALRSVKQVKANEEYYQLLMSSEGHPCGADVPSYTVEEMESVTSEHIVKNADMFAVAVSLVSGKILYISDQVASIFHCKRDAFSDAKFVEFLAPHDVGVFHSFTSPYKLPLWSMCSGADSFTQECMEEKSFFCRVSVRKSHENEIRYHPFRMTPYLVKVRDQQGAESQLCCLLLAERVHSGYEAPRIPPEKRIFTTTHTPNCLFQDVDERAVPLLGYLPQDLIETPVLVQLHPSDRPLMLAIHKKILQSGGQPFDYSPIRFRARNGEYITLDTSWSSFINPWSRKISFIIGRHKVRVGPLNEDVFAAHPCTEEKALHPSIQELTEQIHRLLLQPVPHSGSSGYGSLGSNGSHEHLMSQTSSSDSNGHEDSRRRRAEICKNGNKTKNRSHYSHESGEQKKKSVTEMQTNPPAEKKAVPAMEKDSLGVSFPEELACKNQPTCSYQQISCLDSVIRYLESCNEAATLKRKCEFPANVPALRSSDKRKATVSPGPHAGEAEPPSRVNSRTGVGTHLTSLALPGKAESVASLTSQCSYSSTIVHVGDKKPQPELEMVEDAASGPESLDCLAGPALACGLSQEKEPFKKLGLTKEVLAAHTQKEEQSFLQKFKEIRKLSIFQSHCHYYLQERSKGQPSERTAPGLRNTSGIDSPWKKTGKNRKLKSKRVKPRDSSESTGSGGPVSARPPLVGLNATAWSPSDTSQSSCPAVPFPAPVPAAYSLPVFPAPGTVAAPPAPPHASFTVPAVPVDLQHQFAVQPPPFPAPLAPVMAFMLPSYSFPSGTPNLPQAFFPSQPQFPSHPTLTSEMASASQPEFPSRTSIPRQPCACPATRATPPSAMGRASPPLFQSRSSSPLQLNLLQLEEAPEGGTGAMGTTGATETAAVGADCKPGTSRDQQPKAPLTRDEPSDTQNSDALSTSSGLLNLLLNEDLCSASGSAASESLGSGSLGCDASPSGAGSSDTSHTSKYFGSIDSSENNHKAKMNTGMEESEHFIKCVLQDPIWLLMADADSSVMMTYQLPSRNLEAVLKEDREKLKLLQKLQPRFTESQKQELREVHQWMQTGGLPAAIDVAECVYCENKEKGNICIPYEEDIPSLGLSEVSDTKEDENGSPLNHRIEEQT
Assay: Reduction of amplitude effect of PER2 in human U2OS cells harboring Per2-dLuc luciferase reporter gene assessed as effects on circadian rhythms
How it was run: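 Human osteosarcoma U2OS cells carrying a Per2-dLuc luciferase reporter, treated continuously; circadian luminescence rhythm amplitude followed. 8-point threefold dilution series; EC50 taken as concentration giving 50% of the compound's own maximal response (titrations without plateau give no EC50).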

Compound | EC50 [nM]
O=S1(=O)CCN1CC(O)Cn1c2ccccc2c2ccccc21 (stereo unspecified) | 190
CC(C)S(=O)(=O)N(Cc1ccco1)CC(O)Cn1c2ccccc2c2ccccc21 (stereo unspecified) | 438
CS(=O)(=O)N(Cc1ccccc1)CC(O)Cn1c2ccccc2c2ccccc21 (stereo unspecified) | 818
CN1CCN(CC(O)Cn2c3ccccc3c3ccccc32)S1(=O)=O (stereo unspecified) | 132
O=S1(=O)NCCCN1CC(O)Cn1c2ccccc2c2ccccc21 (stereo unspecified) | 384
CS(=O)(=O)N(CC(O)Cn1c2ccccc2c2ccccc21)C1CCCC1 (stereo unspecified) | 308
O=S(=O)(C1CCOC1)N(Cc1ccco1)CC(O)Cn1c2ccccc2c2ccccc21 (stereo unspecified) | 1180
CS(=O)(=O)N(CC(O)Cn1c2ccccc2c2ccccc21)c1ccccc1F (stereo unspecified) | 2550
CCCS(=O)(=O)N(Cc1ccco1)CC(O)Cn1c2ccccc2c2ccccc21 (stereo unspecified) | 516
CS(=O)(=O)N(CC(O)Cn1c2ccccc2c2ccccc21)C1CCC1 (stereo unspecified) | 129
O=S(=O)(C1CCCCC1)N(Cc1ccco1)CC(O)Cn1c2ccccc2c2ccccc21 (stereo unspecified) | 1000
O=S(=O)(C1CC1)N(Cc1ccco1)CC(O)Cn1c2ccccc2c2ccccc21 (stereo unspecified) | 557
CC(C)CS(=O)(=O)N(Cc1ccco1)CC(O)Cn1c2ccccc2c2ccccc21 (stereo unspecified) | 361
O=S1(=O)NCCN1CC(O)Cn1c2ccccc2c2ccccc21 (stereo unspecified) | 42
CS(=O)(=O)NCC(O)Cn1c2ccccc2c2ccccc21 (stereo unspecified) | 479
CC(C)CN(CC(O)Cn1c2ccccc2c2ccccc21)S(C)(=O)=O (stereo unspecified) | 178
O=S1(=O)CCCCN1CC(O)Cn1c2ccccc2c2ccccc21 (stereo unspecified) | 173
CS(=O)(=O)N(CC(O)Cn1c2ccccc2c2ccccc21)C1CC1 (stereo unspecified) | 446
CS(=O)(=O)N(CC(O)Cn1c2ccccc2c2ccccc21)C1CC(F)(F)C1 (stereo unspecified) | 1270
CS(=O)(=O)N(CC(O)Cn1c2ccccc2c2ccccc21)c1ccccn1 (stereo unspecified) | > 10000
CS(=O)(=O)N(CC(O)Cn1c2ccccc2c2ccccc21)c1ccccc1 (stereo unspecified) | 272

Compound | EC50 [nM]
CCN(CC(O)Cn1c2ccccc2c2ccccc21)S(C)(=O)=O (stereo unspecified) | 505
O=S1(=O)COCCN1CC(O)Cn1c2ccccc2c2ccccc21 (stereo unspecified) | 73
CS(=O)(=O)N(CC(O)Cn1c2ccccc2c2ccccc21)C1COC1 (stereo unspecified) | 3530
O=S1(=O)CCCN1CC(O)Cn1c2ccccc2c2ccccc21 (stereo unspecified) | 144
O=S(=O)(c1ccccc1)N(Cc1ccco1)CC(O)Cn1c2ccccc2c2ccccc21 (stereo unspecified) | 1090
CS(=O)(=O)N(Cc1ccco1)CC(O)Cn1c2ccccc2c2ccccc21 (stereo unspecified) [N-(3-carbazol-9-yl-2-hydroxypropyl)-N-(furan-2-ylmethyl)methanesulfonamide] | 870
COCCN(CC(O)Cn1c2ccccc2c2ccccc21)S(C)(=O)=O (stereo unspecified) | 1020
O=S(=O)(Cc1ccccc1)N(Cc1ccco1)CC(O)Cn1c2ccccc2c2ccccc21 (stereo unspecified) | 415
CCCCS(=O)(=O)N(Cc1ccco1)CC(O)Cn1c2ccccc2c2ccccc21 (stereo unspecified) | 374
CS(=O)(=O)N(CC(O)Cn1c2ccccc2c2ccccc21)C1CCC(F)(F)CC1 (stereo unspecified) | 690
CCS(=O)(=O)N(Cc1ccco1)CC(O)Cn1c2ccccc2c2ccccc21 (stereo unspecified) | 197
CS(=O)(=O)N(CC(O)Cn1c2ccccc2c2ccccc21)c1cccc(F)c1 (stereo unspecified) | 400
CCCN(CC(O)Cn1c2ccccc2c2ccccc21)S(C)(=O)=O (stereo unspecified) | 408
CC(C)N(CC(O)Cn1c2ccccc2c2ccccc21)S(C)(=O)=O (stereo unspecified) | 511
CN(CC(O)Cn1c2ccccc2c2ccccc21)S(C)(=O)=O (stereo unspecified) | 781
CN1CCCN(CC(O)Cn2c3ccccc3c3ccccc32)S1(=O)=O (stereo unspecified) | 726
CS(=O)(=O)N(CC(O)Cn1c2ccccc2c2ccccc21)C1CCOCC1 (stereo unspecified) | 819
CS(=O)(=O)N(CC(O)Cn1c2ccccc2c2ccccc21)C1CCCCC1 (stereo unspecified) | 532
CS(=O)(=O)N(CC(O)Cn1c2ccccc2c2ccccc21)c1ccc(F)cc1 (stereo unspecified) | 939
COCCS(=O)(=O)N(Cc1ccco1)CC(O)Cn1c2ccccc2c2ccccc21 (stereo unspecified) | 288
